Reference: ChEMBL document CHEMBL1154122, “A comprehensive study of Sansalvamide A derivatives: The structure-activity relationships of 78 derivatives in two pancreatic cancer cell lines” (2009)

How the values were obtained:
BXPC-3 = assay: Cytotoxicity against human BxPC3 cells after 56 hrs by [3H]thymidine uptake assay; format: functional
How it was run: (§1)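 Cells seeded at 2000–2500/well in DMEM with L-glutamine, 10% FBS and 1% penicillin-streptomycin. […] After 56 h, 3H-thymidine was added for 16 h more (72 h total), then cells were harvested and counted (CPM). Inhibition = 1 − CPM treated/DMSO; IC50 taken from curves, mean and SEM.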

[1] = Cytotoxicity against human PL45 cells after 56 hrs by [3H]thymidine uptake assay; format: functional; how it was run: as §1

Structure (SMILES)	growth inhibition (GI) (BXPC-3)	growth inhibition (GI) [1]
CC(C)C[C@@H]1NC(=O)[C@H](Cc2ccccc2)NC(=O)[C@H](CC(C)C)NC(=O)[C@H](C(C)C)NC(=O)[C@H](CC(C)C)NC1=O	42%	25%
CC(C)C[C@@H]1NC(=O)[C@H](Cc2ccccc2)NC(=O)[C@H](CC(C)C)NC(=O)[C@H](C(C)C)N(C)C(=O)[C@H](CC(C)C)NC1=O	28%	20%
CC(C)C[C@@H]1NC(=O)[C@H](Cc2ccccc2)NC(=O)[C@@H](CC(C)C)NC(=O)[C@@H](C(C)C)NC(=O)[C@H](CC(C)C)NC1=O	33%	41%
CC(C)C[C@@H]1NC(=O)[C@H](CC(C)C)NC(=O)[C@@H](Cc2ccccc2)NC(=O)[C@@H](CC(C)C)NC(=O)[C@@H](C(C)C)NC1=O	42%	44%
CC(C)C[C@@H]1NC(=O)[C@H](C(C)C)NC(=O)[C@H](CC(C)C)NC(=O)[C@H](CC(C)C)N(C)C(=O)[C@H](Cc2ccccc2)NC1=O	47%	44%
CC(C)C[C@@H]1NC(=O)[C@H](Cc2ccccc2)NC(=O)[C@@H](Cc2ccccc2)N(C)C(=O)[C@H](C(C)C)NC(=O)[C@H](CC(C)C)NC1=O	35%	51%
CC(C)C[C@@H]1NC(=O)[C@H](Cc2ccccc2)NC(=O)[C@@H](Cc2ccccc2)NC(=O)[C@H](C(C)C)NC(=O)[C@H](CC(C)C)NC1=O	55%	39%
CC(C)C[C@@H]1NC(=O)[C@H](Cc2ccccc2)NC(=O)[C@H](CC(C)C)NC(=O)[C@@H](C(C)C)NC(=O)[C@H](CC(C)C)NC1=O	22%	45%
CC(C)C[C@@H]1NC(=O)[C@H](C(C)C)NC(=O)[C@H](CC(C)C)NC(=O)[C@@H](CC(C)C)N(C)C(=O)[C@H](Cc2ccccc2)NC1=O	43%	49%
CC(C)C[C@@H]1NC(=O)[C@H](CC(C)C)NC(=O)[C@@H](Cc2ccccc2)NC(=O)[C@H](CC(C)C)NC(=O)[C@H](C(C)C)NC1=O	55%	22%
CC(C)C[C@@H]1NC(=O)[C@H](C(C)C)NC(=O)[C@H](CC(C)C)NC(=O)[C@@H](CC(C)C)NC(=O)[C@H](Cc2ccccc2)NC1=O	29%	29%
CC(C)C[C@@H]1NC(=O)[C@H](Cc2ccccc2)NC(=O)[C@@H](CC(C)C)NC(=O)[C@H](C(C)C)NC(=O)[C@H](CC(C)C)NC1=O	34%	41%
CC(C)C[C@@H]1NC(=O)[C@@H](CC(C)C)NC(=O)[C@H](Cc2ccccc2)NC(=O)[C@H](CC(C)C)NC(=O)[C@@H](C(C)C)NC1=O	30%	32%
CC(C)C[C@@H]1NC(=O)[C@H](Cc2ccccc2)NC(=O)[C@H](CC(C)C)NC(=O)[C@H](C(C)C)NC(=O)[C@@H](CC(C)C)NC1=O	0%	0%
CC(C)C[C@@H]1NC(=O)[C@H](C(C)C)NC(=O)[C@@H](CC(C)C)NC(=O)[C@@H](CC(C)C)NC(=O)[C@H](Cc2ccccc2)NC1=O	0%	14%
CC(C)C[C@@H]1NC(=O)[C@@H](C(C)C)N(C)C(=O)[C@H](CC(C)C)NC(=O)[C@@H](CC(C)C)NC(=O)[C@H](Cc2ccccc2)NC1=O	35%	21%
CC(C)C[C@@H]1NC(=O)[C@H](Cc2ccccc2)NC(=O)[C@H](CC(C)C)NC(=O)[C@@H](C(C)C)N(C)C(=O)[C@H](CC(C)C)NC1=O	34%	29%
CC(C)C[C@@H]1NC(=O)[C@H](C(C)C)N(C)C(=O)[C@H](CC(C)C)NC(=O)[C@@H](Cc2ccccc2)NC(=O)[C@H](Cc2ccccc2)NC1=O	3%	21%
CC(C)C[C@@H]1NC(=O)[C@@H](CC(C)C)N(C)C(=O)[C@H](Cc2ccccc2)NC(=O)[C@H](CC(C)C)NC(=O)[C@@H](C(C)C)NC1=O	38%	26%
CC(C)C[C@@H]1NC(=O)[C@H](C(C)C)N(C)C(=O)[C@@H](CC(C)C)NC(=O)[C@@H](Cc2ccccc2)NC(=O)[C@@H](Cc2ccccc2)NC1=O	6%	15%
CC(C)[C@@H]1NC(=O)[C@H](CC2CCCCC2)NC(=O)[C@H](COCc2ccccc2)NC(=O)[C@H](Cc2ccccc2)NC(=O)[C@@H](Cc2ccccc2)N(C)C1=O	44%	40%
CC(C)C[C@@H]1NC(=O)[C@H](Cc2ccccc2)NC(=O)[C@@H](Cc2ccccc2)N(C)C(=O)[C@@H](C(C)C)NC(=O)[C@H](CC(C)C)NC1=O	4%	55%
CC(C)C[C@@H]1NC(=O)[C@H](CC(C)C)NC(=O)[C@@H](Cc2ccccc2)NC(=O)[C@H](CC(C)C)NC(=O)[C@@H](C(C)C)NC1=O	7%	41%
CC(C)C[C@@H]1NC(=O)[C@@H](Cc2ccccc2)NC(=O)[C@H](CC(C)C)NC(=O)[C@@H](C(C)C)N(C)C(=O)[C@H](CC(C)C)NC1=O	31%	36%
CC(C)C[C@@H]1NC(=O)[C@H](Cc2ccccc2)NC(=O)[C@H](CC(C)C)NC(=O)[C@@H](C(C)C)NC(=O)[C@@H](CC(C)C)NC1=O	12%	14%
CC(C)C[C@@H]1NC(=O)[C@H](Cc2ccccc2)NC(=O)[C@@H](Cc2ccccc2)N(C)C(=O)[C@H](C(C)C)NC(=O)[C@H](CC2CCCCC2)NC1=O	21%	44%
CC(C)C[C@@H]1NC(=O)[C@H](C(C)C)N(C)C(=O)[C@@H](CCCCNC(=O)OCc2ccccc2)NC(=O)[C@@H](Cc2ccccc2)NC(=O)[C@H](Cc2ccccc2)NC1=O	55%	65%
CC(C)C[C@@H]1NC(=O)[C@H](C(C)C)N(C)C(=O)[C@@H](CCCCN)NC(=O)[C@@H](Cc2ccccc2)NC(=O)[C@H](Cc2ccccc2)NC1=O	8%	5%
CC(C)[C@H]1NC(=O)[C@H](CC2CCCCC2)NC(=O)[C@H](COCc2ccccc2)NC(=O)[C@H](Cc2ccccc2)NC(=O)[C@@H](Cc2ccccc2)N(C)C1=O	80%	70%
CC(C)C[C@@H]1NC(=O)[C@H](COCc2ccccc2)NC(=O)[C@@H](Cc2ccccc2)NC(=O)[C@@H](CC(C)C)NC(=O)[C@@H](C(C)C)NC1=O	43%	30%
